{"data": "Measured values collected from several papers", "effect on": "cell growth or viability"}
{"SMILES": "COc1cc(OC)c2c(=O)cc(-c3ccc(Br)cc3)oc2c1", "cell line": "HS27", "method": "MTT", "time": "24 h", "IC50": "> 200 µM"}
{"SMILES": "COC(=O)CN=c1scc(-c2ccccc2)n1-c1ccc(C)cc1", "cell line": "Panc 04.03", "method": "MTT", "time": "72 h", "IC50": "50.3 µM"}
{"SMILES": "COc1cc(C)c(-c2c(C)cc(OC)c3c(=O)cc(-c4cccc(Br)c4)oc23)c2oc(-c3cccc(Br)c3)cc(=O)c12", "cell line": "HS27", "method": "MTT", "time": "24 h", "IC50": "> 200 µM"}
{"SMILES": "COC(=O)CN=c1scc(-c2ccccc2)n1-c1ccccc1OC", "cell line": "SiHa", "method": "MTT", "time": "72 h", "IC50": "4.2 µM"}
{"SMILES": "Fc1ccc(-c2nc3ccccc3[nH]2)cc1", "cell line": "MDA-MB-231", "method": "MTT", "time": "48 h", "IC50": "> 100 µM"}
{"SMILES": "CC(=O)c1cccc(N=Nc2c(C(=O)O)cc(O)c(O)c2O)c1", "cell line": "A-375", "method": "MTT", "IC50": "11.9 µM"}
{"SMILES": "COc1cc2nccc(Oc3ccc(NC(=O)C4(C(=O)Nc5ccc(F)cc5)CC4)cc3)c2cc1OC", "cell line": "CMK", "method": "trypan blue", "time": "72 h", "IC50": "> 5.91 µM"}
{"SMILES": "Cc1ccc2nc(-c3ccccc3O)[nH]c2c1", "cell line": "MDA-MB-231", "method": "MTT", "time": "48 h", "IC50": "31.9 µM"}
{"SMILES": "COc1cc(OC)c2c(=O)cc(-c3ccccc3)oc2c1-c1c(OC)cc(OC)c2c(=O)cc(-c3ccccc3)oc12", "cell line": "HS27", "method": "MTT", "time": "24 h", "IC50": "> 200 µM"}
{"SMILES": "CCCCC[C@H](O)CC(=O)CCc1ccc(O)c(OC)c1", "cell line": "MRC5", "method": "SRB", "IC50": "303 µM"}
{"SMILES": "COc1ccc(-c2cc(=O)c3c(OC)cc(C)cc3o2)cc1", "cell line": "HS27", "method": "MTT", "time": "24 h", "IC50": "> 200 µM"}
{"SMILES": "COc1ccc(C[C@H]2CO[C@H](c3ccc(OC)c(OC)c3)[C@H]2COC(=O)C=C(C)C)cc1OC", "cell line": "rat VSMC", "method": "resazurin", "time": "48 h", "IC50": "34.3 µM"}
{"SMILES": "C=CCn1c(-c2ccc(Cl)c(Cl)c2)nc2ccccc21", "cell line": "MDA-MB-231", "method": "MTT", "IC50": "40.8 µM"}
{"SMILES": "Cc1ccc2c(Br)cc(Br)c(O)c2n1", "cell line": "BEL-7404", "method": "MTT", "time": "48 h", "IC50": "> 150 µM"}
{"SMILES": "COC(=O)CN=c1scc(-c2ccccc2)n1-c1ccccc1[N+](=O)[O-]", "cell line": "Panc 04.03", "method": "MTT", "time": "72 h", "IC50": "22.1 µM"}
{"SMILES": "Oc1ccc(Nc2nc(-c3ccc(Cl)cc3)cs2)cc1", "cell line": "FF2441", "method": "MTS", "time": "48 h", "IC50": "> 100 µM"}
{"SMILES": "Cc1ccc2nc(-c3cccc(O)c3)[nH]c2c1", "cell line": "MDA-MB-231", "method": "MTT", "time": "48 h", "IC50": "> 100 µM"}
{"SMILES": "COc1cc(C)c(-c2c(C)cc(OC)c3c(=O)cc(-c4ccc(C(F)(F)F)cc4)oc23)c2oc(-c3ccc(C(F)(F)F)cc3)cc(=O)c12", "cell line": "HS27", "method": "MTT", "time": "24 h", "IC50": "> 200 µM"}
{"SMILES": "CSc1ccc(-c2nc3ccc(C)cc3[nH]2)cc1", "cell line": "MDA-MB-231", "method": "MTT", "time": "48 h", "IC50": "> 100 µM"}
{"SMILES": "Oc1c(Br)cc(Br)c2cccnc12", "cell line": "BEL-7404", "method": "MTT", "time": "48 h", "IC50": "68.1 µM"}
{"SMILES": "COc1cc(C)c(-c2c(C)cc(OC)c3c(=O)cc(-c4ccc(N(C)C)cc4)oc23)c2oc(-c3ccc(N(C)C)cc3)cc(=O)c12", "cell line": "HS27", "method": "MTT", "time": "24 h", "IC50": "180 µM"}
{"SMILES": "C=CCn1c(-c2ccc(Cl)cc2)nc2ccc(C)cc21", "cell line": "MDA-MB-231", "method": "MTT", "IC50": "30.1 µM"}
